Experimental data published in PubChem BioAssay.
Active and inactive are the calls of the source.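 The calls were made as follows, unless noted: active = GFP response above 150% of the DMSO level; inconclusive = fewer than 70 events counted for a yeast strain; inactive = the rest.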

Columns and labels:
[1] = hit retest on RPL19A-GFP reporter strain – cell-based, S. cerevisiae, flow cytometry, cherry picks, mother/daughter gates, confirmation (AID 2270;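 active = GFP response below 50% of the DMSO control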); settings: 3 h, at 10 µM, stronger effect = lower value, 100 = same GFP as DMSO wells
[2] = yeast TOR pathway reporter LAP4-GFP change – cell-based, cherry picks, flow cytometry, mother/daughter gates, confirmation (AID 2271;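 active = GFP response above 150% of the DMSO control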;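 also: ratio of sample to DMSO plate mean so 100% equals DMSO level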); settings: S. cerevisiae LAP4-GFP strain, 3 h, at 10 µM, stronger effect = higher value, 100 means same as DMSO control
Procedure, shortened: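 Measured by: GFP by flow cytometry. Test system: GFP-fusion yeast strain. Input: yeast cells seeded at OD600 of 0.2. Timing: 30 °C, 3 h compound incubation, rotating. Buffer or medium: synthetic complete medium for yeast. Benchmarks: DMSO-only negative wells, rapamycin 400 ng/mL positive wells. Compound: 10 µM single dose.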

[3] = TOR pathway reporter MEP2-GFP, retest of hits – S. cerevisiae, flow cytometry GFP, cherry picks, confirmation (AID 2272;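 active = GFP response above 150% of the DMSO control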;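 also: ratio of well signal to plate DMSO mean so 100% equals DMSO level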); settings: S. cerevisiae MEP2-GFP strain, 3 h, at 10 µM, stronger effect = higher value
[4] = yeast AGP1-GFP fluorescence change, single-dose – cell-based, flow cytometry, S. cerevisiae, cherry picks, confirmation (AID 2273);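 also: median GFP channel fluorescence over the whole cell population gate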; settings: S. cerevisiae AGP1-GFP strain, 3 h, at 10 µM
[5] = TOR pathway CIT2 reporter hit retest – S. cerevisiae, GFP fusion, cherry picks, mother/daughter gates, confirmation (AID 2274); settings: S. cerevisiae CIT2-GFP strain, flow cytometry, 3 h, at 10 µM, stronger effect = higher value
[6] = measured here: daughter cell gate
[7] = measured here: mother cell gate
[8] = measured here: daughter cell gate response
[9] = measured here: mother cell gate response

SMILES	GFP response vs DMSO [1]	GFP response vs DMSO [1, 6] [%]	GFP response vs DMSO [1, 7] [%]	GFP response relative to DMSO [2]	GFP response relative to DMSO [2, 8] [%]	GFP response relative to DMSO [2, 9] [%]	GFP response vs DMSO [3]	GFP response, % of DMSO [4]	GFP response, % of DMSO [5]	GFP response, % of DMSO [5, 6] [%]	GFP response, % of DMSO [5, 7] [%]
Cc1cc(Cl)ccc1N1C(=O)CC(SCCC(=O)O)C1=O (stereo not drawn)	96.4% (inactive)	97.6	95.3	103% (inactive)	102	105	102% (inactive)	97.8% (inactive)	103% (inactive)	103	101
Cc1ccc(C)c(-c2nnc(NC(=O)c3ccc([N+](=O)[O-])o3)o2)c1	101% (inactive)	95.7	101	115% (inactive)	114	116	107% (inactive)	91.6% (inactive)	90.1% (inactive)	90.2	87
O=C1C=C(c2ccccc2)C(=O)N1Nc1ccccc1	77.5% (inactive)	88.3	64.5	124% (inactive)	96	113	102% (inactive)	78.4% (inactive)	92.6% (inactive)	95.4	78.3
O=S(=O)(c1ccccc1)N1N=C(c2ccccc2)CC1c1ccccc1 (stereo not drawn)	105% (inactive)	105	103	97% (inactive)	97.5	97.3	112% (inactive)	99.4% (inactive)	106% (inactive)	108	104
O=C1Nc2ccc(Br)cc2/C1=C/C(=O)c1ccc2c(c1)OCO2	101% (inactive)	99.4	98.9	125% (inactive)	117	130	105% (inactive)	94.5% (inactive)	101% (inactive)	101	96.1
COC(=O)C1CCN(C(=O)COC(=O)CCc2nc3ccccc3c(=O)[nH]2)CC1	98.8% (inactive)	99.6	99.8	97.7% (inactive)	97.9	96.5	99.5% (inactive)	98% (inactive)	99.3% (inactive)	102	95.6
COc1ccc(CCNC2=C(Cl)C(=O)N(CCc3ccccc3)C2=O)cc1OC	101% (inactive)	102	102	103% (inactive)	105	103	102% (inactive)	97.4% (inactive)	107% (inactive)	99.7	103
Cc1cccn2c(=O)c(/C=C(\C#N)C(=O)NCc3ccco3)c(N3CCC(C(N)=O)CC3)nc12	89.5% (inactive)	90.9	91.4	99.8% (inactive)	99.7	100	103% (inactive)	101% (inactive)	92.2% (inactive)	95.2	92.8
c1ccc(Cn2ncc3ccccc32)cc1	100% (inactive)	101	101	94.2% (inactive)	92.2	93.6	99.5% (inactive)	96.2% (inactive)	97.8% (inactive)	98.3	96.8
COC(=O)Cn1cc(/C=C/[N+](=O)[O-])c2ccccc21	101% (inactive)	103	100	145% (inactive)	146	145	101% (inactive)	103% (inactive)	106% (inactive)	108	103
CS(=O)(=O)c1sc(C#N)c2c1C(=O)CC(c1ccccc1)C2 (stereo not drawn)	103% (inactive)	111	96.6	174% (active)	168	179	116% (inactive)	117% (inactive)	105% (inactive)	111	95.7
O=C1CC(c2ccccc2)CN1S(=O)(=O)c1ccccc1 (stereo not drawn)	98.4% (inactive)	96.4	98.9	97.9% (inactive)	99.2	97.2	105% (inactive)	101% (inactive)	103% (inactive)	103	103
C/C(=N\NC(=O)c1cccc(Br)c1)c1ccc(Br)cc1	96.7% (inactive)	98.7	95	106% (inactive)	97.5	107	103% (inactive)	98.8% (inactive)	98.6% (inactive)	101	98.2
Cn1cc(/C=C/c2cc[n+](C)cc2)c2cc(Cl)ccc21	99.2% (inactive)	97.9	100	111% (inactive)	112	110	122% (inactive)	111% (inactive)	125% (inactive)	128	124
CCOc1cc(/C=C2/N=C(c3ccc4c(c3)OCO4)OC2=O)ccc1OC(C)=O	92% (inactive)	87.5	94.2	95.7% (inactive)	95.9	96.2	101% (inactive)	103% (inactive)	97.3% (inactive)	95.6	98.1
COc1cc(/C=C2\N=C(c3ccccc3)OC2=O)ccc1OCc1c(C)no[n+]1[O-]	103% (inactive)	101	103	96.5% (inactive)	97.9	96.5	104% (inactive)	97.5% (inactive)	99.3% (inactive)	100	96.8
CNC(=O)/C(C#N)=C/c1c(N(Cc2ccccc2)Cc2ccccc2)nc2c(C)cccn2c1=O	97.2% (inactive)	98.1	97.8	94.4% (inactive)	95.9	93.1	112% (inactive)	103% (inactive)	106% (inactive)	108	104

SMILES	GFP response vs DMSO [1]	GFP response vs DMSO [1, 6] [%]	GFP response vs DMSO [1, 7] [%]	GFP response relative to DMSO [2]	GFP response relative to DMSO [2, 8] [%]	GFP response relative to DMSO [2, 9] [%]	GFP response vs DMSO [3]	GFP response, % of DMSO [4]	GFP response, % of DMSO [5]	GFP response, % of DMSO [5, 6] [%]	GFP response, % of DMSO [5, 7] [%]
Cc1ccc(C=C2C(Cl)=C(Cl)C(Cl)=C2Cl)cc1	103% (inactive)	102	97.7	148% (inactive)	139	161	114% (inactive)	105% (inactive)	106% (inactive)	105	94.7
O=C(O)CCc1ccc(-c2ccccc2)o1	94.4% (inactive)	92.6	96.4	139% (inactive)	138	138	96.2% (inactive)	93.1% (inactive)	94% (inactive)	95.4	92.6
COc1ccc(NC(=O)/C(C#N)=C/c2ncc([N+](=O)[O-])n2C)c(OC)c1	97.2% (inactive)	95.1	99.8	151% (active)	138	162	169% (inactive)	99.5% (inactive)	134% (inactive)	132	136
O=C(Nc1ccccc1O)c1ccccc1O	95.8% (inactive)	96.4	94.2	96.5% (inactive)	96	95.4	106% (inactive)	103% (inactive)	101% (inactive)	103	100
CNC(=O)/C(C#N)=C/c1c(N(Cc2ccccc2)Cc2ccccc2)nc2ccccn2c1=O	97.3% (inactive)	98.1	96.9	100% (inactive)	99	101	93.1% (inactive)	104% (inactive)	100% (inactive)	101	99.3
CCCOc1ccc(C(=O)NNC(=S)NC(=O)c2ccco2)cc1	124% (inactive)	111	110	175% (active)	148	167	137% (inactive)	131% (inactive)	134% (inactive)	132	121
CCOc1ccc2ccccc2c1C(=O)N1CCN(c2ccccc2)CC1	97.8% (inactive)	98.4	96.3	105% (inactive)	105	105	99.3% (inactive)	98.4% (inactive)	93.1% (inactive)	94	93.8
Cc1ccc(C2CC(c3ccco3)=NN2S(C)(=O)=O)cc1 (stereo not drawn)	97.2% (inactive)	97	97.1	105% (inactive)	102	104	106% (inactive)	93.8% (inactive)	96.4% (inactive)	98.3	95.6
CCOc1cc(/C=C2\N=C(C)OC2=O)cc(Br)c1OCC(=O)OC	98.2% (inactive)	100	96.9	133% (inactive)	128	134	102% (inactive)	94% (inactive)	99.3% (inactive)	102	94.5
COc1cccc2c1Oc1ncccc1N(C(=O)CCC(=O)NCc1ccc(C)cc1)C2	101% (inactive)	100	103	95.7% (inactive)	94.2	96.2	99% (inactive)	106% (inactive)	98.8% (inactive)	99.2	98.1
Cc1ccccc1Oc1ncnc2oc(-c3ccccc3)cc12	100% (inactive)	98.9	101	96.7% (inactive)	96	97.2	102% (inactive)	97.2% (inactive)	99.7% (inactive)	99.1	96.1
COc1ccc2c(c1)c(C(C)=O)c(C)n2-c1ccccc1OC	96.5% (inactive)	97.8	95.4	101% (inactive)	99	101	101% (inactive)	107% (inactive)	103% (inactive)	101	103
Cc1ccc(S(=O)(=O)c2ncccc2N)cc1	99.4% (inactive)	99.4	99	101% (inactive)	101	98.3	100% (inactive)	102% (inactive)	101% (inactive)	101	99.7
CCCc1[nH]nc2c1C(c1ccc(OC)c(Cn3nc(C)c(Br)c3C)c1)C(C#N)=C(N)O2 (stereo not drawn)	95% (inactive)	94.2	96.2	97.7% (inactive)	97.9	98.5	99.5% (inactive)	99.3% (inactive)	97.8% (inactive)	98.3	95.6
Cc1ccc(-c2csc(NC(=O)c3cccs3)n2)cc1	98.8% (inactive)	93.9	99.6	105% (inactive)	99.1	107	112% (inactive)	98% (inactive)	94.4% (inactive)	90.2	94.4
Cc1ccn2c(NC3CCCCC3)c(C(C)C)nc2c1	99.4% (inactive)	99.4	99.2	101% (inactive)	101	100	100% (inactive)	100% (inactive)	101% (inactive)	103	101
